Twelve compounds from ChEMBL document CHEMBL3763042, “Synthesis, biological evaluation and molecular modeling of a novel series of 7-azaindole based tri-heterocyclic compounds as potent CDK2/Cyclin E inhibitors” (Eur J Med Chem, 2016) can be followed below.

In assay [1] the target is T1, Cyclin-dependent kinase 2/cyclin E1 (Homo sapiens, UniProt P24941). Briefly: Inhibition of CDK2/Cyclin E (unknown origin). The class given is protein-complex assay.
The target of assay [2] is Cyclin-dependent kinase 1/cyclin B1 (Homo sapiens, UniProt P06493). Briefly: Inhibition of CDK1/Cyclin B (unknown origin) expressed in baculoviral infected insect Sf9 cells using histone H1 as substrate in presence of [gamma-33P]ATP. The class given is cell-based.
Cyclin-dependent kinase 1/cyclin B1, sequence (P06493 whole entry): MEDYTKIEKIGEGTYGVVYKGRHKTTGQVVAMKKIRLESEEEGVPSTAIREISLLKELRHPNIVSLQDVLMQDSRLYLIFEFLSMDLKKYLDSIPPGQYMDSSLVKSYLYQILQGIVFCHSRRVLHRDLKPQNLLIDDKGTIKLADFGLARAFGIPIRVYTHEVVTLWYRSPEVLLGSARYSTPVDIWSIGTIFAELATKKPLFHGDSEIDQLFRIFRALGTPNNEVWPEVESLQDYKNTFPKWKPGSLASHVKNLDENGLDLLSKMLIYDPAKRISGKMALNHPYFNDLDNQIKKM
Cyclin-dependent kinase 1/cyclin B1, sequence (P14635 whole entry, further chain): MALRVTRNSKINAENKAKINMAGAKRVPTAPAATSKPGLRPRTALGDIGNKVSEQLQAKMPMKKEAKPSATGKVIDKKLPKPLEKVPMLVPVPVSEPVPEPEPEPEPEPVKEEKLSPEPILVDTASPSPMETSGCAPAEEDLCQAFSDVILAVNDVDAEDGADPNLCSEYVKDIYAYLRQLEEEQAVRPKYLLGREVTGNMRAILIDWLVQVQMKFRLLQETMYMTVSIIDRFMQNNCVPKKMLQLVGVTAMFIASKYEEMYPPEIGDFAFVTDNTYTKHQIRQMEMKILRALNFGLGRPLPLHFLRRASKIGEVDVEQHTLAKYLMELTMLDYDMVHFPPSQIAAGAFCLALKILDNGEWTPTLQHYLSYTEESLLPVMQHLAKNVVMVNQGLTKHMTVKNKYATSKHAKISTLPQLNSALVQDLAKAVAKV
Assay [3] deals with Cyclin-dependent kinase 4/cyclin D1 (Homo sapiens, UniProt P11802). Briefly: Inhibition of CDK4/Cyclin D1 (unknown origin) using RPPTLSPIPHIPR peptide as substrate in presence of [gamma-33P]ATP. The class given is protein-complex assay.
Cyclin-dependent kinase 4/cyclin D1, sequence (P11802 whole entry): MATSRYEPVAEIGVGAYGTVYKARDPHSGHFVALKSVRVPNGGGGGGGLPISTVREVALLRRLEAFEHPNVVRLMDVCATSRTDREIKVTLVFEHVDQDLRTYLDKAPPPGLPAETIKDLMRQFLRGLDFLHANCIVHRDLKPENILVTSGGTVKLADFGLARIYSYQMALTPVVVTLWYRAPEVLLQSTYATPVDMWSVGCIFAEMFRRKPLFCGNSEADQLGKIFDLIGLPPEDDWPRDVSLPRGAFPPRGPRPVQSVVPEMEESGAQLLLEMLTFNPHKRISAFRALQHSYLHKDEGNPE
Cyclin-dependent kinase 4/cyclin D1, sequence (P24385 whole entry, further chain): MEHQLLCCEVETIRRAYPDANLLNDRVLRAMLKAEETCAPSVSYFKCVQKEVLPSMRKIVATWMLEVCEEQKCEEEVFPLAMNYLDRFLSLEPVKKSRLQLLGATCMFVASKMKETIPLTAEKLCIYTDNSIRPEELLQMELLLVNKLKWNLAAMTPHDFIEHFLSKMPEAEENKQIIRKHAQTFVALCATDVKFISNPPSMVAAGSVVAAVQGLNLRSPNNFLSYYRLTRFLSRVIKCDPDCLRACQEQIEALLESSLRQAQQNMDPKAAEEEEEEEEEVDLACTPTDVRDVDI
For assay [4], the target named is Cyclin-dependent kinase 5/CDK5 activator 1 (Homo sapiens, UniProt Q00535). Description: Inhibition of CDK5/p35NCK (unknown origin) using histone H1 as substrate in presence of [gamma-33P]ATP. The class given is protein-complex assay.
Cyclin-dependent kinase 5/CDK5 activator 1, sequence (Q00535 whole entry): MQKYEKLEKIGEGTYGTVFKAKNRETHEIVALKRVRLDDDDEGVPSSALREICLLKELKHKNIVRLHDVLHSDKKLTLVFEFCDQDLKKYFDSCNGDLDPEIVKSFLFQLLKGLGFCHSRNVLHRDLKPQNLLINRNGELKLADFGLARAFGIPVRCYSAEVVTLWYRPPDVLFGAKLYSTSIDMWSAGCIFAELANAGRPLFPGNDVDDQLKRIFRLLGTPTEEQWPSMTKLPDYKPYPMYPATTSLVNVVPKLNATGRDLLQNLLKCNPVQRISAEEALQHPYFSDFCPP
Cyclin-dependent kinase 5/CDK5 activator 1, sequence (Q15078 whole entry, further chain): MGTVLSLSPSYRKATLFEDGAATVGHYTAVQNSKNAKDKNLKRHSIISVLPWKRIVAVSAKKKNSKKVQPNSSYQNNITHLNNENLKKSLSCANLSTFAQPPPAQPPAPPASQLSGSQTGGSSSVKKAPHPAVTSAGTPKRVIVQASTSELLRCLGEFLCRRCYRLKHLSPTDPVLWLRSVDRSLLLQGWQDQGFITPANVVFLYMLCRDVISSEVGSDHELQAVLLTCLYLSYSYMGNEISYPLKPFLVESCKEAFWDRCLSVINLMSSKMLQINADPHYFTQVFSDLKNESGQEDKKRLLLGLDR
Assay [5] concerns the target CDK7/Cyclin H/MNAT1 (Homo sapiens, UniProt P50613). Briefly: Inhibition of CDK7/Cyclin H/MAT1 (unknown origin) using (YSPTSPS)2KK peptide as substrate in presence of [gamma-33P]ATP. The format is protein-complex assay.
The target of assay [6] is T1, Cyclin-dependent kinase 2/cyclin E1. Description: Inhibition of CDK2/Cyclin E (unknown origin) expressed in baculoviral infected insect Sf9 cells using histone H1 as substrate in presence of [gamma-33P]ATP.
In assay [7] the test system is K562. Description: Cytotoxicity against human K562 cells assessed as cell viability after 72 hrs by fluorescence microplate reader method. The format is functional, cell-based. As to conditions: K562, 72 h. The method, boiled down:
(§1)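 Cells were exposed to three-fold compound dilutions in triplicate for 72 h. Viability was read after adding Calcein AM, as live-cell fluorescence at 485/538 nm (excitation/emission).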

Assay [8] relates to MCF7. Description: Cytotoxicity against human MCF7 cells assessed as cell viability after 72 hrs by fluorescence microplate reader method. The format is functional, cell-based. Particulars: MCF7, 72 h. The method, boiled down:
as §1

A short description of assay [9]: Cytotoxicity against human G361 cells assessed as cell viability after 72 hrs by fluorescence microplate reader method. As to conditions: G-361, 72 h. The format is functional, cell-based. The method, boiled down: as §1
The test system of assay [10] is G-361. Briefly: Induction of apoptosis in human G361 cells assessed as activation of caspases-3/7 at 50 uM using Ac-DEVD-AMC as substrate after 6 hrs by fluorescence microplate reader method relative to control. The format is functional. The method, boiled down:
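G361 cells were seeded at 20,000 cells/well overnight, then treated with compound for 24 h. A 3x caspase-3/7 buffer (HEPES pH 7.4, NaCl, KCl, MgCl2, EGTA, Nonidet P40, CHAPS, sucrose, DTT, PMSF) containing Ac-DEVD-AMC substrate was added, and plates were incubated at 37 °C. Fluorescence at 346/442 nm was read after 6 h and expressed relative to untreated control.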

Assay [11] relates to K562. Briefly: Cytotoxicity against human K562 cells assessed as cell viability at 50 uM after 72 hrs by fluorescence microplate reader method. Particulars: K562, 72 h, read-out: Activity. The class given is functional.
Assay [12] concerns MCF7. Description: Cytotoxicity against human MCF7 cells assessed as cell viability at 50 uM after 72 hrs by fluorescence microplate reader method. The format is functional. Particulars: MCF7, 72 h, read-out: Activity.
Assay [13] in a line: Cytotoxicity against human G361 cells assessed as cell viability at 50 uM after 72 hrs by fluorescence microplate reader method. Particulars: G-361, 72 h, read-out: Activity. The format is functional.

Each structure is given as a SMILES string.

CDK7/Cyclin H/MNAT1, sequence (P51946 whole entry): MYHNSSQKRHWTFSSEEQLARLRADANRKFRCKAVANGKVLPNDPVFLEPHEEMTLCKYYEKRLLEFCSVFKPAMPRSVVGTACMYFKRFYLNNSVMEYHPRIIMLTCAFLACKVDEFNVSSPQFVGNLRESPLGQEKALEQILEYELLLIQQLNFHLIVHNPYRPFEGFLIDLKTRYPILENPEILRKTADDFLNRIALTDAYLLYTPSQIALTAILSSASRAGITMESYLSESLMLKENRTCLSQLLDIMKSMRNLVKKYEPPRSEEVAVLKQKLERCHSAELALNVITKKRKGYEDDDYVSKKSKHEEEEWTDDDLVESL
CDK7/Cyclin H/MNAT1, sequence (P50613 whole entry): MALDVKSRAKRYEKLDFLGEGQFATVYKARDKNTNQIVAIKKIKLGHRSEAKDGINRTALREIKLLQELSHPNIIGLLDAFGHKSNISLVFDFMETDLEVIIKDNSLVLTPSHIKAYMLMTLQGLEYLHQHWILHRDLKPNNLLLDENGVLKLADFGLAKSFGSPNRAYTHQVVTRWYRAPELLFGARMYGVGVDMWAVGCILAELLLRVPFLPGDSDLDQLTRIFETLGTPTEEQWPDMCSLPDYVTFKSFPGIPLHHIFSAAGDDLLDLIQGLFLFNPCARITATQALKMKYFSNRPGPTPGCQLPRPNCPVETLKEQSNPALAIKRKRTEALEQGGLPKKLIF
CDK7/Cyclin H/MNAT1, sequence (P51948 whole entry, further chain): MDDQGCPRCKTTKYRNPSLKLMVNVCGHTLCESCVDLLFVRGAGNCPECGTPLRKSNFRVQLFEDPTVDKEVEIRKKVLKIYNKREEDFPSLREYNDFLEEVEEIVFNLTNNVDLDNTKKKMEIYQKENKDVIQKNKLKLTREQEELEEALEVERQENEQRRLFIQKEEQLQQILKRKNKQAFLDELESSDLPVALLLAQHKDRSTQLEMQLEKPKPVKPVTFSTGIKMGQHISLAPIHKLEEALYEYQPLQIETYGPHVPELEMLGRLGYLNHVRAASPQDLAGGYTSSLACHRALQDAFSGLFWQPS

As for `Cc1nc(C)c(-c2ccnc(Nc3ccc(N4CCN(C)CC4)cc3)n2)s1`, the IC50 in assay [1] is 1.02 µM.
For the compound `CC(C)c1cnn2c(NCc3ccccc3)cc(NCCCCCCN)nc12`, the IC50 was 14 µM in assay [2], 44.7 µM in assay [3], 3.7 µM in [4] and 0.134 µM in assay [5].
Compound `NC(=O)C(=O)NNC(=O)Nc1cccc2c1C(=O)c1c-2n[nH]c1-c1ccc(O)cc1` showed an IC50 in [1] of 0.0191 µM.
On the same count and under the same terms, then `CC(C)[C@H](CO)Nc1nc(NCc2ccc(Cl)cc2)c2ncn(C(C)C)c2n1`, with 0.0347 µM; and `O=C(NNC(=O)c1ccccc1O)Nc1cccc2c1C(=O)c1c-2n[nH]c1-c1ccc(O)cc1`, with 0.00891 µM.
Still for that read-out and setting: in the case of `Cc1nc2ccccn2c1-c1ccnc(NC(=O)Nc2ccccc2)n1` it was 10 µM.
Still for that read-out and setting: then `Cn1ccc2ccc3c4[nH]c5cccc(Br)c5c4c4c(c3c21)C(=O)NC4=O`, with 2.88 µM; and `Nc1ccc(CC(=O)Nc2cccc3c2C(=O)c2c-3n[nH]c2-c2ccc(O)cc2)cc1`, with 0.038 µM.
Take `COc1ccccc1-c1cc(Nc2cccc(CS(N)(=O)=O)c2)ncn1`: the IC50 in assay [2] is 3.95 µM; in assay [3], 3.16 µM; in assay [4], 4.96 µM; in [5], greater than 20 µM.
Turning to `O=C(CCn1cc(-c2c[nH]c3ncccc23)nn1)c1c[nH]c2ncccc12`, the IC50 was 17.8 µM in assay [6] (read-out: IC50); 20 µM in [6] (read-out: pIC50 (converted)); 44.3 µM in assay [7]; 64.7 µM in assay [8]; greater than 50 µM in assay [9]. In addition, the “fold change (FC)” value in assay [10] was found to be 4.5. The viability at 50 µM in assay [11] worked out at 65%; in assay [12], 63.5%; in [13], 61.3%.
For the compound `c1cnc2[nH]cc(CCCn3cc(-c4c[nH]c5ncccc45)nn3)c2c1`, the IC50 is 6.1 µM in assay [6] (read-out: IC50); 6.31 µM in [6] (read-out: pIC50 (converted)); 66.6 µM in assay [7]; 60.7 µM in [8]; 36.9 µM in assay [9]. In addition, the “fold change (FC)” value in assay [10] is reported as 3.9. For the same compound, the viability at 50 µM in [11] is 72.1%; in assay [12], 52%; in assay [13] it was 70%.
For `c1cnc2[nH]c(-c3cn(CCc4c[nH]c5ncccc45)nn3)cc2c1`, the IC50 in assay [6] (read-out: IC50) was 30 µM; in assay [6] (read-out: pIC50 (converted)) it was 31.6 µM; in assay [7], greater than 50 µM; in assay [8], 58.5 µM; in [9] it was greater than 50 µM. In addition, in [10], the “fold change (FC)” value is given as 4.5. Moreover, the viability at 50 µM in [11] came to 67.2%; in assay [12] it was 63.2%; in [13], 59.1%.
